As a reminder, the Tmax is the time from dosing to the highest level. Usually pKi stands for the negative decadic logarithm of the Ki, by convention in mol/L. A high value points to a small Ki. Broadly, the Cmax is the peak of the concentration-time curve. In general, half-life refers to the time needed for the level to fall by half in the phase considered. One may read the pEC50 as the negative decadic logarithm of the EC50, by convention in mol/L. A lower pEC50 goes with a high EC50. A word on the CC50: it is the concentration giving 50% cytotoxicity.

pEC50, pKi: −log10 of the molar value. Activity calls are given as the source filed them.

The source of these data is ChEMBL document CHEMBL4257576, “4-Iminooxazolidin-2-one as a Bioisostere of the Cyanohydrin Moiety: Inhibitors of Enterovirus 71 3C Protease” (J Med Chem, 2018).

A short description of series [1]: Tmax in ICR (CD-1) mouse at 20 mg/kg, po administered as single dose by LC-MS analysis. Type of series: ADME, organism-based. The note with it: in vivo. Put shortly: (§1)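 Male mice got a single 20 mg/kg dose, either IV or oral (PO), with separate groups for each route. Plasma concentration–time profiles were followed, and parameters were taken from mean ± SD curves (n = 3).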

The target of the next series is Genome polyprotein (Enterovirus A71, UniProt A0A1D8D5K2). Nature of the series: Inhibition of EV71 3C protease expressed in Escherichia coli BL21(DE3) using NMA-IEALFQGPPK(DNP)FR as substrate preincubated for 0.5 hrs followed by substrate addition by fluorescence assay. Put shortly:
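Values reported as Ki (µM), each the mean of three independent experiments with SEM (n=3).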

Series [2] relates to Mus musculus. Description: Cmax in ICR (CD-1) mouse at 20 mg/kg, po administered as single dose by LC-MS analysis. Type of series: ADME, organism-based. Set-up: dose 20 mg/kg, route oral. The note with it: in vivo. Put shortly:
as §1

Series [3] in a line: Half life in mouse liver microsomes at 1 mg/ml in presence of NADPH regenerating system by HPLC analysis. Type of series: ADME, microsome. Put shortly: (§2)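 Human and mouse liver microsomes at 1.0 mg/mL. Compound disappearance was tracked over time to give half-life and intrinsic clearance (Clint, µL/min/mg). Data are the mean of triplicates with SD (n = 3).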
(In general: Microsomes from liver hold many membrane-bound enzymes, among them those of drug oxidation.)

A further series relates to Enterovirus A71. Description: Antiviral activity against Enterovirus A71 infected in human RD cells receiving pEV71-Luc subgenomic replicon stocks from HEK-293T cells. Type of series: functional, organism-based. The note with it: Enterovirus A. Put shortly:
(§3)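 Values (EC50, CC50) are the average of three independent experiments, with SEM (n = 3).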
(Replicon systems follow genome replication, usually without infectious particles.)

The nature of series [4]: Half life in ICR (CD-1) mouse at 20 mg/kg, iv administered as single dose by LC-MS analysis. Type of series: ADME, organism-based. The note with it: in vivo. The gist of the method:
as §1

Series [5] in a line: Half life in ICR (CD-1) mouse at 20 mg/kg, po administered as single dose by LC-MS analysis. The note with it: in vivo. Type of series: ADME, organism-based. The gist of the method: as §1
Series [6] relates to Mus musculus. Nature of the series: AUC (0 to t) in ICR (CD-1) mouse at 20 mg/kg, po administered as single dose by LC-MS analysis. Type of series: ADME, organism-based. The note with it: in vivo. Put shortly: as §1
Series [7] is described as follows: Intrinsic clearance in human liver microsomes at 1 mg/ml in presence of NADPH regenerating system by HPLC analysis. Type of series: ADME, microsome. The note with it: read-out: CLH. The gist of the method:
as §2

The nature of series [8]: Half life in ICR (CD-1) mouse plasma by HPLC analysis. Type of series: ADME, cell-free. Put shortly:
(§4)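 Compound was incubated in human or mouse plasma and its remaining level followed over time to obtain t1/2. Each point is n = 3 with standard deviation bars.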

Series [9] in a line: Half life in human liver microsomes at 1 mg/ml in presence of NADPH regenerating system by HPLC analysis. Type of series: ADME, microsome. The gist of the method: as §2
Series [10] in a line: Half life in human plasma by HPLC analysis. Type of series: ADME, cell-free. The gist of the method: as §4
In series [11] the test system is Mus musculus. Nature of the series: AUC (0 to t) in ICR (CD-1) mouse at 20 mg/kg, iv administered as single dose by LC-MS analysis. The note with it: in vivo. Type of series: ADME, organism-based. The gist of the method: as §1
Series [12] in a line: Intrinsic clearance in mouse liver microsomes at 1 mg/ml in presence of NADPH regenerating system by HPLC analysis. The note with it: read-out: CLH. Type of series: ADME, microsome. The gist of the method: as §2
Series [13] in a line: Tmax in ICR (CD-1) mouse at 20 mg/kg, iv administered as single dose by LC-MS analysis. Type of series: ADME, organism-based. The note with it: in vivo. Put shortly: as §1
Series [14] has as its target Genome polyprotein (Enterovirus A71) (UniProt A0A1D8D5K2). Description: Covalent binding affinity to EV71 3C protease expressed in Escherichia coli BL21(DE3) at 2 mg/ml incubated for 2 to 3 hrs and measured after trypsin digestion by LC-MS/MS analysis.
Series [15] is described as follows: Cytotoxicity in human RD cells assessed as reduction in cell viability incubated for 24 hrs by WST1 assay. Type of series: cell-based. Put shortly: as §3
For orientation: Tetrazolium assays rely on reduction of a dye to a coloured formazan, in cell work by metabolically active cells.

Series [16] concerns Mus musculus. Description: Cmax in ICR (CD-1) mouse at 20 mg/kg, iv administered as single dose by LC-MS analysis. Set-up: dose 20 mg/kg, route intravenous. Type of series: ADME, organism-based. The note with it: in vivo. Put shortly: as §1

Chain of Genome polyprotein (A0A1D8D5K2 whole entry): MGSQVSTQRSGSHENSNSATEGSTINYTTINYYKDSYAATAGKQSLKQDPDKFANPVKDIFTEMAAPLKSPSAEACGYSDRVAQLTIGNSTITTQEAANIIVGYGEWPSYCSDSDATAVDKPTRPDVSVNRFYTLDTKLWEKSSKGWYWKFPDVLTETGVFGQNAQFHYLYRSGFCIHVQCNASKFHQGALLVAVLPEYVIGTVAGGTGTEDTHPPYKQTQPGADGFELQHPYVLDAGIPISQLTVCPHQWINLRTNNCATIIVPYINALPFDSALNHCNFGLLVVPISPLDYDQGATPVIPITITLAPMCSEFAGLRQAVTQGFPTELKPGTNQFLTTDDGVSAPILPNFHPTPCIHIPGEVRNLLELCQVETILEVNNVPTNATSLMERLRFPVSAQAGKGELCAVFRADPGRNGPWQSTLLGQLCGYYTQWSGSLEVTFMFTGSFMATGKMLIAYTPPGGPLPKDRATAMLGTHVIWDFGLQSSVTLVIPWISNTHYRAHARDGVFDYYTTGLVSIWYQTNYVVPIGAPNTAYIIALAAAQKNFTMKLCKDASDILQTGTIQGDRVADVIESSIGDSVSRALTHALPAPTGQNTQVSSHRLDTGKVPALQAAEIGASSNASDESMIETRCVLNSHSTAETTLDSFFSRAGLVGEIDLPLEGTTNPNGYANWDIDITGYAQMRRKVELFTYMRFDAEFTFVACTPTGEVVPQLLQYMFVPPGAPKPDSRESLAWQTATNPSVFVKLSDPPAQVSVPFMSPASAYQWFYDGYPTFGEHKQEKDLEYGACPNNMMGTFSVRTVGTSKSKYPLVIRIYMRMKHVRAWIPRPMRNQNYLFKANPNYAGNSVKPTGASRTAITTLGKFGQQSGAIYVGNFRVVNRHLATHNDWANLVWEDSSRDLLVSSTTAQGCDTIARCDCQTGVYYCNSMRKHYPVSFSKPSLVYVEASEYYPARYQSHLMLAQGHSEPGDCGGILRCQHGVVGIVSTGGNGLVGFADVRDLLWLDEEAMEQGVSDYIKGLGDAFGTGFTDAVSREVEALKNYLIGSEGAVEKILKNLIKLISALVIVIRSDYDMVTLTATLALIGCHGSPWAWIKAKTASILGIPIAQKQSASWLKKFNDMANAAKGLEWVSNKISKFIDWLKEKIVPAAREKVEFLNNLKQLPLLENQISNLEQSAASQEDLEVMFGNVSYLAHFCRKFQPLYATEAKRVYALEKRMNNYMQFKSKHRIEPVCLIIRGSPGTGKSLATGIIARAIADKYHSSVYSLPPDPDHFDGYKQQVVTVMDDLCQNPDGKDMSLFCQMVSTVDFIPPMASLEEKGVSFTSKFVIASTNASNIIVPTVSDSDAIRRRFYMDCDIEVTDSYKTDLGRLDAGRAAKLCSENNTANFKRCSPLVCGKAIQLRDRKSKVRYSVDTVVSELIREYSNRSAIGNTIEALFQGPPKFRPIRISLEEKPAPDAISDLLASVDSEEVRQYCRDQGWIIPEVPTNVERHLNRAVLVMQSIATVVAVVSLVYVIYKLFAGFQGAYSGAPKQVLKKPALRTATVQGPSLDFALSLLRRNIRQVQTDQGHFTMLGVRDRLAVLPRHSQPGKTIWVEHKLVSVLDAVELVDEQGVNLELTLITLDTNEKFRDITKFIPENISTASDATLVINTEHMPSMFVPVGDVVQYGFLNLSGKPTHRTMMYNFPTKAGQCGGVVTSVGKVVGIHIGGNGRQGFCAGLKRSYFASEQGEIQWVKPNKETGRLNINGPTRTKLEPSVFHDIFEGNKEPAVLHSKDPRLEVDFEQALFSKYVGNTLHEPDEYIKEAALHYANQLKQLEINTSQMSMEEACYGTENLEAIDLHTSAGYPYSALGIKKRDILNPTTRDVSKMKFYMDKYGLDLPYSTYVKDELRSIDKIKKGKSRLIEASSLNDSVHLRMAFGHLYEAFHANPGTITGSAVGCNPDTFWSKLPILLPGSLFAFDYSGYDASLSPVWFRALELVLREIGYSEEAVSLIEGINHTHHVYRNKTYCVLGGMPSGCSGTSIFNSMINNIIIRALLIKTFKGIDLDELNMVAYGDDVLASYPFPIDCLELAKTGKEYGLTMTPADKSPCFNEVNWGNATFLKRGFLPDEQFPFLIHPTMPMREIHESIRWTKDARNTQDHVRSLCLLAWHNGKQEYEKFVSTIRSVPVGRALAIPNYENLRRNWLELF
Chain of Genome polyprotein (Enterovirus A71) (A0A1D8D5K2 as listed by the source): as the sequence (A0A1D8D5K2 whole entry) above

Consider `CCCN1C(=N)[C@@H]([C@H](C[C@@H]2CCCNC2=O)NC(=O)[C@H](Cc2ccc(F)cc2)NC(=O)c2cc(C)on2)OC1=O`, for which the results for the Tmax in [1] and in [13] were 15 min and 5 min, respectively. At Genome polyprotein, this molecule had a pKi of 7.08. The figures for the Cmax in the series on Mus musculus [2] and in the series with Mus musculus [16] were 150 ng/mL and 8200 ng/mL, respectively. For the same molecule, the half-life was 35 min in series [3]; 51 min in [4]; 60 min in series [5]; greater than 120 min in [8]; 40 min in series [9]; greater than 120 min in [10]. In the series on Enterovirus A71, the pEC50 is 6.68. Also, the AUCt with Mus musculus [6] was 7.9 mg·min/mL; in the series with Mus musculus [11], 2340 ng·h/mL. Moreover, the microsomal CLint in series [7] was 17 µL/min/mg; in [12] it was 20 µL/min/mg. For the same molecule, the result in series [14] was inactive. In addition, the CC50 at 24 h in series [15] was greater than 100000 nM.
